According to ChEMBL document CHEMBL5724801, “EUbOPEN Chemogenomics Library - Multiplex” (2024):
“And” between values parts separate entries of the source, which are not always exact repeats. Equal entries are not always repeated.

System: Fibroblast
Assay: Multiplex assay against human fibroblast
Format: toxicity, cell-based
In short: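 Values for tubulin, mitochondrial-mass and membrane-permeability phenotypes are per cents of cells with healthy nuclei. These cells were identified by CellPathfinder machine-learning gating of live cells that had been stained at seeding with Hoechst33342, BioTracker Green Microtubule Cytoskeleton Dye, MitoTracker Red and Annexin V Alexa Fluor 680 and imaged on a CQ1 microscope at 37°C and 5% CO2 after compound addition. The gating first set Hoechst high-intensity objects apart from normal cells, then split normal cells into healthy, pyknosed or fragmented nuclei, and pyknosed cells into mitotic or apoptotic.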

[1] = 12 h, 1 µM, compound concentration 1 uM
[2] = 12 h, 10 µM, compound concentration 10 uM
[3] = 24 h, 1 µM, compound concentration 1 uM
[4] = 24 h, 10 µM, compound concentration 10 uM
[5] = 48 h, 1 µM, compound concentration 1 uM
[6] = 48 h, 10 µM, compound concentration 10 uM

SMILES: COCCn1c(C)c(C)s/c1=N\C(=O)C1C(C)(C)C1(C)C
- Population Apoptotic (%) [1]: 43% and 40%
- Population Fragmented Nuclei (%) [1]: 18% and 22%
- Population Healthy Nuclei (%) [1]: 69% and 57%
- Population Hoechst High Intensity Objects (%) [1]: 0% and 4%
- Population Membrane Permeable-Phenotype (%) [1]: 0% and 1%
- Population Mitochondria Different-Phenotype (%) [1]: 7% and 5%
- Population Mitotic Cells (%) [1]: 56% and 60%
- Population Normal (%) [1]: 99% and 95%
- Population Pyknosed Nuclei (%) [1]: 11% and 19%
- Population Tubulin-Different-Phenotype (%) [1]: 34% and 32%
- Total Cell Count [1]: 136 and 133
- Population Apoptotic (%) [2]: 64% and 37%
- Population Fragmented Nuclei (%) [2]: 19% and 38%
- Population Healthy Nuclei (%) [2]: 59% and 40%
- Population Hoechst High Intensity Objects (%) [2]: 2% and 6%
- Population Mitochondria Different-Phenotype (%) [2]: 14% and 8%
- Population Mitotic Cells (%) [2]: 35% and 62%
- Population Normal (%) [2]: 97% and 93%
- Population Pyknosed Nuclei (%) [2]: 20% and 21%
- Population Tubulin-Different-Phenotype (%) [2]: 56% and 64%
- Total Cell Count [2]: 167 and 120
- Population Apoptotic (%) [3]: 64% and 54%
- Population Fragmented Nuclei (%) [3]: 15% and 28%
- Population Healthy Nuclei (%) [3]: 72% and 54%
- Population Hoechst High Intensity Objects (%) [3]: 2% and 3%
- Population Membrane Permeable-Phenotype (%) [3]: 1% and 5%
- Population Mitochondria Different-Phenotype (%) [3]: 5%
- Population Mitotic Cells (%) [3]: 35% and 45%
- Population Normal (%) [3]: 97% and 96%
- Population Pyknosed Nuclei (%) [3]: 11% and 17%
- Population Tubulin-Different-Phenotype (%) [3]: 38% and 37%
- Total Cell Count [3]: 122 and 132
- Population Apoptotic (%) [4]: 68% and 33%
- Population Fragmented Nuclei (%) [4]: 20% and 40%
- Population Healthy Nuclei (%) [4]: 59% and 36%
- Population Hoechst High Intensity Objects (%) [4]: 4% and 3%
- Population Membrane Permeable-Phenotype (%) [4]: 0% and 11%
- Population Mitochondria Different-Phenotype (%) [4]: 15% and 19%
- Population Mitotic Cells (%) [4]: 31% and 66%
- Population Normal (%) [4]: 95% and 96%
- Population Pyknosed Nuclei (%) [4]: 19% and 23%
- Population Tubulin-Different-Phenotype (%) [4]: 61% and 66%
- Total Cell Count [4]: 154 and 120
- Population Apoptotic (%) [5]: 60%
- Population Fragmented Nuclei (%) [5]: 23% and 31%
- Population Healthy Nuclei (%) [5]: 63% and 56%
- Population Hoechst High Intensity Objects (%) [5]: 4% and 7%
- Population Membrane Permeable-Phenotype (%) [5]: 0% and 2%
- Population Mitochondria Different-Phenotype (%) [5]: 4%
- Population Mitotic Cells (%) [5]: 40%
- Population Normal (%) [5]: 95% and 92%
- Population Pyknosed Nuclei (%) [5]: 12% and 11%
- Population Tubulin-Different-Phenotype (%) [5]: 43% and 45%
- Total Cell Count [5]: 123 and 140
- Population Apoptotic (%) [6]: 75% and 58%
- Population Fragmented Nuclei (%) [6]: 23% and 49%
- Population Healthy Nuclei (%) [6]: 56% and 34%
- Population Hoechst High Intensity Objects (%) [6]: 7% and 8%
- Population Membrane Permeable-Phenotype (%) [6]: 0% and 14%
- Population Mitochondria Different-Phenotype (%) [6]: 22% and 11%
- Population Mitotic Cells (%) [6]: 25% and 41%
- Population Normal (%) [6]: 92% and 91%
- Population Pyknosed Nuclei (%) [6]: 20% and 16%
- Population Tubulin-Different-Phenotype (%) [6]: 67% and 65%
- Total Cell Count [6]: 151 and 111

SMILES: N#Cc1cc(F)cc(-c2nc(-c3ccc(F)cn3)no2)c1
- Population Apoptotic (%) [1]: 28% and 38%
- Population Fragmented Nuclei (%) [1]: 21% and 32%
- Population Healthy Nuclei (%) [1]: 63% and 37%
- Population Hoechst High Intensity Objects (%) [1]: 0% and 6%
- Population Mitochondria Different-Phenotype (%) [1]: 5% and 6%
- Population Mitotic Cells (%) [1]: 71% and 61%
- Population Normal (%) [1]: 100% and 93%
- Population Pyknosed Nuclei (%) [1]: 15% and 29%
- Population Tubulin-Different-Phenotype (%) [1]: 22% and 48%
- Total Cell Count [1]: 136 and 93
- Population Apoptotic (%) [2]: 48% and 28%
- Population Fragmented Nuclei (%) [2]: 15% and 42%
- Population Healthy Nuclei (%) [2]: 67% and 32%
- Population Hoechst High Intensity Objects (%) [2]: 1% and 8%
- Population Membrane Permeable-Phenotype (%) [2]: 2% and 9%
- Population Mitochondria Different-Phenotype (%) [2]: 5% and 12%
- Population Mitotic Cells (%) [2]: 51% and 72%
- Population Normal (%) [2]: 98% and 91%
- Population Pyknosed Nuclei (%) [2]: 17% and 24%
- Population Tubulin-Different-Phenotype (%) [2]: 23% and 36%
- Total Cell Count [2]: 179 and 110
- Population Apoptotic (%) [3]: 40% and 27%
- Population Fragmented Nuclei (%) [3]: 19% and 39%
- Population Healthy Nuclei (%) [3]: 68% and 38%
- Population Hoechst High Intensity Objects (%) [3]: 2% and 7%
- Population Mitochondria Different-Phenotype (%) [3]: 3%
- Population Mitotic Cells (%) [3]: 60% and 72%
- Population Normal (%) [3]: 97% and 92%
- Population Pyknosed Nuclei (%) [3]: 11% and 22%
- Total Cell Count [3]: 131 and 88
- Population Apoptotic (%) [4]: 70% and 35%
- Population Healthy Nuclei (%) [4]: 70% and 33%
- Population Hoechst High Intensity Objects (%) [4]: 4% and 11%
- Population Membrane Permeable-Phenotype (%) [4]: 0% and 5%
- Population Mitochondria Different-Phenotype (%) [4]: 6% and 11%
- Population Mitotic Cells (%) [4]: 29% and 65%
- Population Normal (%) [4]: 95% and 88%
- Population Pyknosed Nuclei (%) [4]: 16% and 18%
- Population Tubulin-Different-Phenotype (%) [4]: 22% and 41%
- Total Cell Count [4]: 170 and 120
- Population Apoptotic (%) [5]: 61% and 50%
- Population Fragmented Nuclei (%) [5]: 21% and 45%
- Population Healthy Nuclei (%) [5]: 68% and 32%
- Population Hoechst High Intensity Objects (%) [5]: 1% and 5%
- Population Membrane Permeable-Phenotype (%) [5]: 0% and 3%
- Population Mitochondria Different-Phenotype (%) [5]: 3% and 7%
- Population Mitotic Cells (%) [5]: 38% and 50%
- Population Normal (%) [5]: 98% and 94%
- Population Pyknosed Nuclei (%) [5]: 9% and 22%
- Population Tubulin-Different-Phenotype (%) [5]: 23% and 57%
- Total Cell Count [5]: 137 and 85
- Population Apoptotic (%) [6]: 84% and 50%
- Population Fragmented Nuclei (%) [6]: 20% and 44%
- Population Healthy Nuclei (%) [6]: 63% and 38%
- Population Hoechst High Intensity Objects (%) [6]: 7% and 5%
- Population Membrane Permeable-Phenotype (%) [6]: 0% and 15%
- Population Mitochondria Different-Phenotype (%) [6]: 11% and 5%
- Population Normal (%) [6]: 92% and 94%
- Population Pyknosed Nuclei (%) [6]: 16% and 17%
- Population Tubulin-Different-Phenotype (%) [6]: 28% and 50%
- Total Cell Count [6]: 162 and 110
